From PubChem BioAssay
Rows were chosen to be rich in hits. Some 1.4% of all compounds tested hit in one or more screens of this group.
CAL PDZ FP-1 = CAL PDZ peptide-binding inhibitors, primary screen, biochemical, fluorescence polarization, Cer-tagged CAL PDZ, HTS | Golgi-associated PDZ and coiled-coil motif-containing protein (Homo sapiens), Q9HD26 | purified CAL PDZ, TMR-peptide fluorescence polarization, 1 h | inhibition, % at 20 µM | 0.02% of 330,000 active;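 active = highest replicate inhibition of at least 40%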
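material = purified tagged CAL PDZ domain construct (CerCALP) | compound dosing = 20 µM, one dose | times = 1 h at RT | measured by = fluorescence polarization from S- and P-plane intensities, G-factor corrected | read-out = inhibition from polarization loss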
Arr AP2 block = inhibitors of beta-arrestin/AP2 binding, primary screen, biochemical, GPCR trafficking, flow cytometry; 0.31% of 340,000 active; FITC-arrestin peptide / GST-AP2 beads; AP2 beta2 appendage carries R879A mutation; beta-arrestin 1 C-terminal peptide binding to AP2 beta2-adaptin appendage (human); inhibition, % at 10 µM;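 active = inhibition above a set limit, near 3 SD of compounds lacking own fluorescence, cut at about 54% in these data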
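System: GST-AP2 R879A glutathione beads | Also added: FITC-arrestin peptide, 50 nM | Times: 12 min plus 1 h, RT | Signal: Bead flow cytometry, FITC channel | Buffer or medium: PBS with 0.05% Tween 20 and 0.1% BSA | Read-out basis: Percent drop in bead-associated FITC signal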
CAL PDZ FP-2 = untagged CAL PDZ binding inhibitors, primary screen, biochemical, fluorescence polarization, HTS. purified CAL PDZ, TMR-peptide fluorescence polarization, 1 h. 0.92% of 300,000 active. AID 602252, 2012. Golgi-associated PDZ and coiled-coil motif-containing protein (Homo sapiens), Q9HD26. inhibition, % at 24.9 µM;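 active = mean inhibition of at least 30% with at least half of replicates also reaching 30%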
DDE Tn6 FP inh = inhibitors of Tn6 peptide binding to fibrin DD(E), primary screen, biochemical, fluorescence polarization, human fibrin, Tn6 probe; Fibrinogen beta chain (Homo sapiens), P02675; Fibrin DD(E) TRITC-Tn6 fluorescence polarization displacement; inhibition, % at 8.3 µM; 0.21% of 370,000 active;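 active = inhibition above a per-campaign cutoff: mean of compounds within control limits plus 3 SD, cut at about 15% in these data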
Target sequence (P02675 whole entry, looked up): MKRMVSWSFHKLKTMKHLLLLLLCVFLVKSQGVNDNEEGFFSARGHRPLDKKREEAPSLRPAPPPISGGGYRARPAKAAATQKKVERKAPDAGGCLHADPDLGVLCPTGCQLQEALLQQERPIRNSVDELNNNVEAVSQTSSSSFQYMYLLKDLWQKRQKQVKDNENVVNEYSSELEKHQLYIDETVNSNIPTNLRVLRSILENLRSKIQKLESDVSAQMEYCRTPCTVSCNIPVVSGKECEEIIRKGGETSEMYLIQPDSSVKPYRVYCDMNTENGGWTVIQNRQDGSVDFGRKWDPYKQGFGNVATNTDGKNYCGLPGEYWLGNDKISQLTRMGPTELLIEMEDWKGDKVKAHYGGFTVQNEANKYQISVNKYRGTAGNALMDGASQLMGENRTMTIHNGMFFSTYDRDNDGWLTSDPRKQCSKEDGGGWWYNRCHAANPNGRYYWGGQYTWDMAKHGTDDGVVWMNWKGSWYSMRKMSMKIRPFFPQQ
DDE Tn7 FP inh = inhibitors of Tn7 peptide binding to fibrin DD(E), primary screen, biochemical, fluorescence polarization, human fibrin, Tn7 probe. inhibition, % at 8.3 µM. 0.13% of 370,000 active. AID 720508, 2013. FP displacement of FITC-Tn7 peptide from fibrin DD(E); 0% = median of compound wells per plate;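 active = inhibition above the mean of compounds falling within the control limits plus 3 SD of them, cut at about 14% in these data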
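System: human fibrin DD(E); quantity: Fibrin-DD(E) at 2 µM final; also added: fluorescent Tn7 probe at 0.1 µM; compound dosing: single nominal test concentration of 8.3 µM per compound; schedule: 10 min preincubation, 3 h with tracer, room temperature; detection: fluorescence polarization of the labelled Tn7 tracer; repeats: one replicate per compound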
Hits are given with their value; – = inactive; · = no result shown; + = active, no number.

SMILES	CAL PDZ FP-1	Arr AP2 block	CAL PDZ FP-2	DDE Tn6 FP inh	DDE Tn7 FP inh
COc1ccccc1OCC(=O)N1CCCC(Nc2ccc(F)c(F)c2)C1 (stereo not given)	–	–	+	–	–
O=C(Nc1cccc(C(=O)N2CCCCC2)c1)C1CC1	–	–	81	–	–
Cc1nn(-c2cccc(Cl)c2)c2nc(C(F)(F)F)[nH]c(=O)c12	–	–	43	–	–
Cc1ccnc(N2C(=O)C3C4CC(C(Br)C4Br)C3C2=O)c1 (stereo not given)	–	–	–	–	–
COc1ccc(/C=N/N=C2\SC(CC(=O)O)C(=O)N2c2ccccc2)cc1 (stereo not given)	–	–	–	–	–
O=C(NCCc1ccccc1)C1CCN(C2CCN(Cc3ccco3)CC2)CC1	–	–	30	–	–
CCN(CC)c1ccc(/C=N/N2CCN(c3ccccn3)CC2)cc1	–	–	43	–	–
CC1CCCCN1C(=O)c1cccc(NC(=O)c2ccccc2)c1 (stereo not given)	–	–	76	–	–
CCOC(=O)Cn1c(=O)oc2cc(S(=O)(=O)N(C)Cc3ccccc3)ccc21	–	–	76	–	–
COc1ccc(C(=O)COC(=O)c2cccnc2SC)cc1	–	–	–	–	–
CS(=O)(=O)Nc1ccc(C2=NN(C(=O)c3ccco3)C(c3ccco3)C2)cc1 (stereo not given)	–	–	33	–	–
Cc1ccc(NC2CCCN(C(=O)CCN3CCCCO3)C2)cc1C (stereo not given)	–	–	62	–	–
O=C(COC(=O)c1cn(-c2ccccc2)nc1-c1ccccc1)Nc1ncc(Cl)cc1Cl	–	–	77	–	–
O=C(Cn1nc(Cc2cccnc2)c2ccccc2c1=O)Nc1cc(F)ccc1F	–	–	66	–	–
CCC(C)NC(=O)c1ccccc1-c1ccccc1C(=O)NC(C)CC (stereo not given)	–	–	72	–	–
O=C(CC(c1ccccc1)c1ccccc1)NCc1cccnc1	–	–	–	–	–
CCOc1ccc(C(C)=O)cc1N1C(=O)C2C3C=CC(C3)C2C1=O (stereo not given)	–	–	·	·	·
CCOC(=O)C1CSCCS(=O)(=O)N1Cc1ccccc1F (stereo not given)	·	·	·	–	–
CCCCS(=O)(=O)N1C2=NC3=C(C(=O)N(CCOC)C3=O)C3N(C)c4ccccc4[C@]23C[C@H]1CO (stereo not given in full)	·	·	·	–	–
CN(CC1CCCO1)S(=O)(=O)c1ccc(C(=O)N2CCN(c3ccccc3)CC2)cc1 (stereo not given)	–	–	+	–	–
N#Cc1ccc(NC(=S)NCCN2CCOCC2)cc1	–	–	91	–	–
COc1c(Cl)cc(C(=O)NN)cc1Cl	–	–	–	–	–
O=C(CCC(=O)N1CCOCC1)c1ccc(F)cc1	–	–	33	–	–
COc1cc(OC)cc(C(=O)Nc2ccc(S(=O)(=O)Nc3ccccn3)cc2)c1	–	–	33	–	–
COC(=O)C1=C(C)N(Cc2cccc(C(F)(F)F)c2)C(=NCc2ccccc2C(F)(F)F)NC1c1cccc(F)c1 (stereo not given)	·	·	·	–	–
SMILES	CAL PDZ FP-1	Arr AP2 block	CAL PDZ FP-2	DDE Tn6 FP inh	DDE Tn7 FP inh
CC(C)c1cc(O)c(-c2ccccc2)c(=O)n1-c1ccc(Cl)cc1	–	–	–	–	–
CCCNC(=O)N1[C@@H](CO)[C@H](c2ccc(C3=CCCC3)cc2)[C@@H]1CN(CC)S(=O)(=O)c1ccccc1[N+](=O)[O-]	·	·	·	–	–
CCc1ccc(/C=N/N2CCN(c3ccccn3)CC2)cc1	–	–	–	–	–
COCCCNC1CS(=O)(=O)CC1O (stereo not given)	–	–	73	–	–
COC(=O)[C@]12C[C@H](CC(=O)N3CCC(c4ccccc4)CC3)C(=O)N(Cc3ccco3)C1=C[C@H](C(C)C)O[C@@H]2C1CC1	·	·	·	–	–
CC1(NC(=O)c2ccc(C#Cc3cccc(F)c3)cn2)COC1	·	·	·	–	–
Cc1nn2c(NCCCN(C)C)c3c(nc2c1-c1ccccc1)CCC3	·	–	–	–	–
Cn1nc(C(=O)Nc2nc(-c3ccccn3)cs2)c2ccccc2c1=O	–	–	85	–	–
O=C(O)/C=C/C(=O)Nc1ccc2c(c1)C(=O)c1ccccc1C2=O	–	–	98	–	–
CCc1cccc(NC(=O)Cn2ncn3c(cc4ccccc43)c2=O)c1	–	–	–	–	–
CCCCNC(=O)C1CCCN1C(=O)NCc1ccccc1OC (stereo not given)	·	·	·	–	–
Cc1cccc(OCC(=O)N2CCCc3ccccc32)c1	–	–	71	–	–
O=C1CSC(=S)N1/N=C/c1cc(Br)c(O)c(Br)c1	–	–	59	·	·
CCN(CC)S(=O)(=O)c1ccc(N2CCc3cc(OC)c(OC)cc3C2)nc1	–	–	50	–	–
C=CCN(C)CC#CCCCCl	·	·	·	–	–
CC(C)Cc1nc2oc3c(NCC(C)O)ncnc3c2c2c1CCCC2 (stereo not given)	–	–	43	–	–
CCOC(=O)[C@]12CCCC3=C1N(CCC3)C(=O)[C@@H](CC(=O)N1CCN(C(=O)c3ccco3)CC1)C2	·	·	·	–	–
COc1ccccc1CCn1cnc(-c2cccc(Cl)c2)c1CC(C)C	·	·	·	–	–
O=C(N/N=C/c1cccnc1)c1[nH]ncc1Br	–	–	49	–	–
CC(C)C[C@H]1COc2cc(Br)ccc2S(=O)(=O)N1Cc1cn(CCC2OCCO2)nn1	·	·	·	–	–
CC(C)C1CC(N(C)C)=CC(=S)N1 (stereo not given)	·	·	·	–	–
COc1ccccc1NS(=O)(=O)c1ccc(C(=O)N2CCCCCCC2)cc1	–	–	–	–	–
O=C(OCc1cn([C@@H]2CN(C(=O)C3CCCCC3)[C@@H](c3ccccc3)C[C@H]2O)nn1)c1ccccc1	·	·	·	–	–
COc1ccc(NC(=O)n2ncc3c(C)cccc32)cc1	·	–	62	–	–
Cc1ccccc1C(=O)c1cccn1CC(=O)NCc1ccccc1Cl	–	–	·	–	–
O=C(COC(=O)c1ccc2ncsc2c1)NCc1ccc(F)cc1	–	–	54	–	–
